Structures are written as SMILES. The source made the active and inactive calls. No cut-off for these calls is given here.

These results are taken from ChEMBL document CHEMBL5226344, “A Chemical Strategy for Intracellular Arming of an Endogenous Broad-Spectrum Antiviral Nucleotide” (J Med Chem, 2021).

For data set [1], the system named is Zika virus. Description: (§1) Competitive inhibition of Zika virus RNA-dependent RNA polymerase assessed as chain termination by measuring inhibition of full length RNA production in presence of 10 uM CTP by primer extension assay based PAGE analysis. In outline: (§2)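 Purified ZIKV NS5 RdRp (1 μM), E. coli-expressed ubiquitin fusion with C-terminal His tag. Assembled 30 min at 30 °C with pGGC RNA primer, 20-nt RNA template, ATP, GTP and [α-32P]-ATP in HEPES pH 7.5 buffer with Mg2+. Started with UTP, 10 μM CTP and ddhCTP 0–5000 μM, 5 min, EDTA quench. Full-length RNA scored by denaturing 23% PAGE. IC50 from curve fits, 3 independent repeats.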

Data set [2] in a line: as §1. In a few lines: as §2
For data set [3], the system named is Huh-7. Description: Cytotoxicity against human Huh-7 cells assessed as reduction in cell viability at 0.1 to 1 mM incubated for 2 days by Alamar Blue assay. Format: toxicity, cell-based. As to conditions: huh-7, 48 h, 1000 µM, dose 0.1-1 mM, time 2 day. In outline:
(§3)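 HUH7 (2,000 cells/well) or Vero (1,500 cells/well) seeded in 10% FBS medium, 24 h; serially diluted compound added (final DMSO 0.5%); incubated 2 or 5 days; Alamar blue added 2 h before read; fluorescence minus no-cell background, normalized to DMSO control; technical triplicates, at least three biological replicates.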

The test system of data set [4] is Zika virus. Description: Antiviral activity against Zika virus PRABC59 infected in human Huh-7 cells assessed as log reduction in plaque forming units at 0.1 mM cells were pretreated with compound for 24 hrs followed by drug removal and subsequent viral infection for 1 hr and later incubated with compound and measured at 4 days post-infection. Format: functional. To be noted: time 5 day. In outline:
(§4)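 Cells in 24-well plates (2% FBS medium) pretreated 24 h with compound in medium (0, 0.1, 1 mM), medium removed, infected at MOI 0.1 for 1 h, washed three times, overlaid with drug-containing medium; 37°C, 5% CO2 for 3 days (WNV, 2003 crow isolate) or 4 days (ZIKV PRABC59); supernatant titered by plaque assay; triplicates; one-way ANOVA with Dunnett's test.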

Data set [5] concerns Vero. Description: Cytotoxicity against African green monkey Vero cells assessed as reduction in cell viability at 0.1 to 1 mM incubated for 2 days by Alamar Blue assay. It is filed as toxicity, cell-based. To be noted: chlorocebus sabaeus, 48 h, 1000 µM, dose 0.1-1 mM, time 2 day. In a few lines:
as §3

The nature of data set [6]: Cytotoxicity against African green monkey Vero cells assessed as cell viability at 1 mM incubated for 5 days by Alamar Blue assay. It is filed as toxicity, cell-based. As to conditions: chlorocebus sabaeus, time 5 day, read-out: Activity. In a few lines:
as §3
A general note: The colour change of resazurin is a common sign of viable cells or microbes.

Data set [7] can be described thus: Stability of the compound in simulated gastric fluid assessed as parent compound remaining at 200 uM measured after 6 hrs by LC-MS/MS analysis. Format: physicochemical. To be noted: read-out: Stability.
Data set [8] has as its system Zika virus. Description: Antiviral activity against Zika virus PRABC59 infected in human Huh7.5 cells assessed as log reduction in plaque forming units at 0.1 mM cells were pretreated with compound for 24 hrs followed by drug removal and subsequent viral infection for 1 hr and later incubated with compound and measured at 4 days post-infection. Format: functional. Further details: dose or concentration left out as unconfirmed. As to conditions: time 5 day.

Data set [9] is described as follows: Drug metabolism in human Huh-7 cells expressing HINT1 assessed as ddhCTP level at 100 uM incubated for 24 hrs measured per 5 million cells by mass spectrometry (Rvb <0.01 nmol). As to conditions: huh-7, 24 h.
In data set [10] the test system is West Nile virus. Description: Antiviral activity against West Nile virus infected in human Huh7.5 cells assessed as log reduction in plaque forming units at 1 mM cells were pretreated with compound for 24 hrs followed by drug removal and subsequent viral infection for 1 hr and later incubated with compound and measured at 3 days post-infection. Format: functional. To be noted: time 4 day. In outline: as §4

Data set [11] in a line: Metabolic stability of the compound in human plasma assessed as parent compound remaining at 2 uM measured upto 2 hrs by LC-MS analysis. It is filed as ADME, cell-free. In outline: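 Pooled human plasma (3 male, 3 female), pH 7.4, spiked to 2 μM final; 37°C; sampled at 0, 10, 30, 60, 120 min; quenched with MeCN:MeOH containing tolbutamide and labetalol; LC-MS peak-area ratio versus internal standards, percent remaining relative to t0; propantheline as positive control.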

Data set [12] concerns West Nile virus. Description: Antiviral activity against West Nile virus infected in human Huh-7 cells assessed as log reduction in plaque forming units at 1 mM cells were pretreated with compound for 24 hrs followed by drug removal and subsequent viral infection for 1 hr and later incubated with compound and measured at 3 days post-infection. Format: functional. To be noted: time 4 day. In outline: as §4

Data set [13] is described as follows: Apparent permeability across apical to basolateral side in human Caco-2 cells at 2 to 10 uM incubated for 2 hrs […]. It is filed as ADME, cell-based. To be noted: dose 2-10 µM. In a few lines: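 Caco-2 monolayers grown 21-28 days; compound at 2 or 10 μM in HBSS/10 mM HEPES pH 7.4 (DMSO <1%); 2 h at 37°C, 5% CO2; donor and receiver quantified by LC-MS against internal standard; monolayer integrity by Lucifer Yellow; Papp from receiver accumulation rate, volume, area 0.0804 cm2 and initial donor concentration.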
For orientation: Caco-2 monolayers are a common model of the intestinal barrier.

The test system of data set [14] is West Nile virus. Description: Antiviral activity against West Nile virus infected in African green monkey Vero cells assessed as reduction in virus-induced cytopathic effect at 0.1 to 1 mM cells were pretreated with compound for 24 hrs followed by drug removal and subsequent viral infection for 1 hr and later incubated with compound and measured at 3 days post-infection. Format: functional, organism-based. To be noted: dose 0.1-1 mM, time 3.0 day. In general terms: Protection from cytopathic effect is a common read-out in antiviral testing.

Data set [15] concerns Zika virus. Description: Antiviral activity against Zika virus PRABC59 infected in African green monkey Vero cells assessed as reduction in virus-induced cytopathic effect at 0.1 to 1 mM cells were pretreated with compound for 24 hrs followed by drug removal and subsequent viral infection for 1 hr and later incubated with compound and measured at 4 days post-infection. To be noted: dose 0.1-1 mM, time 5.0 day. Format: functional, organism-based.

A short description of data set [16]: Cytotoxicity against human Huh-7 cells assessed as cell viability at 1 mM incubated for 5 days by Alamar Blue assay. Format: toxicity, cell-based. To be noted: time 5 day, read-out: Activity. In outline: as §3
Data set [17] in a line: Drug metabolism in human Huh-7 cells transfected with HINT1 assessed as intracellular concentration of ddhCTP at 100 uM incubated for 24 hrs by mass spectrometry. It is filed as ADME, cell-based. To be noted: huh-7, 24 h.
Data set [18] relates to West Nile virus. Description: Antiviral activity against West Nile virus infected in human Huh7.5 cells assessed as reduction in virus-induced cytopathic effect at 0.1 to 1 mM cells were pretreated with compound for 24 hrs followed by drug removal and subsequent viral infection for 1 hr and later incubated with compound and measured at 3 days post-infection. Format: functional, organism-based. To be noted: dose 0.1-1 mM, time 3.0 day. In a few lines: (§5)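 Cells grown in DMEM with 2% FBS, pretreated 24 h before confluency with media containing 0, 0.1 or 1 mM compound (diluted from DMSO stocks). Media removed, WNV (2003 crow isolate) added at MOI 0.1 for 1 h, then washed 3x with HBSS. Drug-containing overlay applied, 37°C, 5% CO2, 3 days. Media harvested, titre by plaque titration, triplicate. One-way ANOVA with Dunnett's test.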

The test system of data set [19] is West Nile virus. Description: Antiviral activity against West Nile virus infected in human Huh-7 cells assessed as reduction in virus-induced cytopathic effect at 0.1 to 1 mM cells were pretreated with compound for 24 hrs followed by drug removal and subsequent viral infection for 1 hr and later incubated with compound and measured at 3 days post-infection. It is filed as functional, organism-based. As to conditions: dose 0.1-1 mM, time 3.0 day. In a few lines: as §5

`Nc1ccn([C@@H]2OC(COP(=O)(O)OP(=O)(O)OP(=O)(O)O)=C[C@H]2O)c(=O)n1`: in data set [1], the inhibition entry is “Dose-Dependent Effect”. Further, the IC50 in data set [2] amounted to 320 µM.

On to `CC(C)OC(=O)[C@H](C)N[P@@](=O)(OCC1=C[C@@H](O)[C@H](n2ccc(N)nc2=O)O1)Oc1ccccc1`, for which the Activity entry in data set [3] was “Non-Toxic”; in data set [4], above 1 log10PFU/ml; in [5], “Non-Toxic”; in data set [8], above 1 log10PFU/ml; in data set [10] it was above 4 log10PFU/ml; in [12], above 4 log10PFU/ml. The viability at 120 h, 1000 µM in [6] and in data set [16] was above 60% throughout. Further, the remaining at 6 h, 200 µM in [7] was 76%. The Drug metabolism is recorded as 3.8 nmol in [9] and above 1 mM in data set [17]. Further, in data set [11], the Stability is listed as above 87%. For the same molecule, the Papp A→B at 2 h, up to 10 µM in data set [13] amounted to 0.03 ×10⁻⁶ cm/s. For the same molecule, the outcome in [14] and in data set [15] was inactive.

On to `Nc1ccn([C@@H]2OC(CO)=C[C@H]2O)c(=O)n1`, for which the Activity entry in data set [3] and in [5] was “Non-Toxic” each time. For the same molecule, the Drug metabolism in data set [9] was 0.13 nmol. The outcome in data set [18], in [19] and in [14] was inactive.

In general, IC50 refers to the midpoint of a concentration-inhibition curve. What is called Papp A→B is how fast a substance crosses the layer from the apical side.
